# In ChEMBL document CHEMBL1255327, “Carbapenem-resistant Acinetobacter baumannii isolates from Tunisia producing the OXA-58-like carbapenem-hydrolyzing oxacillinase OXA-97” (2008):
# What was measured:
# [1] = test system: Acinetobacter baumannii; assay: Activity of Acinetobacter baumannii phenotype 2 beta-lactamase assessed per mg of protein at 100 uM
# Summary of the method: (§1)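 Crude extracts made by sonication from A. baumannii clinical isolates and from E. coli TOP10 recombinants expressing OXA-97 or OXA-58. Specific activity measured against imipenem, meropenem, cephalothin, ceftazidime, oxacillin and benzylpenicillin, each at 100 μM final. Values are means of three independent experiments; standard deviations within 10% of means.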
# [2] = test system: Acinetobacter baumannii; assay: Activity of Acinetobacter baumannii phenotype 1 beta-lactamase assessed per mg of protein at 100 uM; summary of the method: as §1
# [3] = test system: Acinetobacter baumannii; assay: Activity of Acinetobacter baumannii MAD beta-lactamase assessed per mg of protein at 100 uM; summary of the method: as §1
# [4] = test system: Escherichia coli; assay: Activity of Escherichia coli TOP10 beta-lactamase OXA-58 assessed per mg of protein at 100 uM; summary of the method: as §1
# [5] = test system: Escherichia coli; assay: Activity of Escherichia coli TOP10 beta-lactamase OXA-97 assessed as specific activity per mg of protein at 100 uM; summary of the method: as §1
# [6] = test system: Acinetobacter baumannii; assay: Antibacterial activity against Acinetobacter baumannii CIP7010 by disk diffusion method; type: functional
# Summary of the method: (§2)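 Disk diffusion on Mueller-Hinton agar plates with β-lactam and non-β-lactam antibiotic disks, interpreted per CLSI guidelines.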
# [7] = test system: Acinetobacter baumannii; assay: Antibacterial activity against Acinetobacter baumannii MAD […]; type: functional
# [8] = Antibacterial activity against Escherichia coli DH10B; type: functional, Escherichia coli str. K-12 substr. DH10B
# [9] = test system: Acinetobacter baumannii; assay: Antibacterial activity against Acinetobacter baumannii phenotype 1 […] in presence of 4 ug/ml clavulanic acid; type: functional
# [10] = test system: Acinetobacter baumannii; assay: Antibacterial activity against Acinetobacter baumannii MAD […] in presence of 4 ug/ml clavulanic acid; type: functional
# [11] = test system: Escherichia coli; assay: Antibacterial activity against Escherichia coli DH10B in presence of 4 ug/ml clavulanic acid; type: functional; conditions: K-12 DH10B
# [12] = test system: Escherichia coli; assay: Antibacterial activity against Escherichia coli TOP10 harboring pOXA-58; type: functional
# [13] = test system: Escherichia coli; assay: Antibacterial activity against Escherichia coli TOP10 harboring pOXA-58 in presence of 4 ug/ml clavulanic acid; type: functional
# [14] = test system: Acinetobacter baumannii; assay: Antibacterial activity against Acinetobacter baumannii phenotype 1 […]; type: functional; summary of the method: as §2
# [15] = test system: Acinetobacter baumannii; assay: Antibacterial activity against Acinetobacter baumannii CIP7010 by disk diffusion method in presence of 4 ug/ml clavulanic acid; type: functional
# [16] = Antibacterial activity against Escherichia coli DH10B harboring pOXA-97; type: functional, Escherichia coli str. K-12 substr. DH10B
# [17] = Antibacterial activity against Escherichia coli DH10B harboring pOXA-97 in presence of 4 ug/ml clavulanic acid; type: functional, Escherichia coli str. K-12 substr. DH10B
# [18] = test system: Acinetobacter baumannii; assay: Antibacterial activity against Acinetobacter baumannii phenotype 2 […]; type: functional; summary of the method: as §2
# [19] = test system: Acinetobacter baumannii; assay: Antibacterial activity against Acinetobacter baumannii phenotype 2 […] in presence of 4 ug/ml clavulanic acid; type: functional
# [20] = test system: Escherichia coli; assay: Antibacterial activity against Escherichia coli TOP10 harboring pOXA-97 in presence of 4 ug/ml clavulanic acid; type: functional
# [21] = test system: Escherichia coli; assay: Antibacterial activity against Escherichia coli TOP10 harboring pOXA-97; type: functional
# [22] = test system: Acinetobacter baumannii; assay: Antibacterial activity against Acinetobacter baumannii CIP7010 harboring pOXA-97 by disk diffusion method; type: functional
# Summary of the method: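 Disk diffusion on Mueller-Hinton agar with β-lactam and non-β-lactam disks, per CLSI guidelines. The strain is an electroporation transformant of recipient CIP7010, with clinical isolates A1 and A2 as plasmid donors, selected on Trypticase soy agar containing 50 μg/ml ticarcillin.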
Structure (SMILES),Activity [2],Activity [3],Activity [4],Activity [5],MIC [6],MIC [7],MIC [8],MIC [12],MIC [14],MIC [16],MIC [18],MIC [21],MIC [22],further results
CC(=O)OCC1=C(C(=O)O)N2C(=O)[C@@H](NC(=O)Cc3cccs3)[C@H]2SC1,20 mU/mg,15 mU/mg,15 mU/mg,20 mU/mg,–,–,–,–,–,–,–,–,–,Activity [1]: 10 mU/mg
CC1(C)S[C@@H]2[C@H](NC(=O)Cc3ccccc3)C(=O)N2[C@H]1C(=O)O,220 mU/mg,170 mU/mg,150 mU/mg,220 mU/mg,–,–,–,–,–,–,–,–,–,Activity [1]: 210 mU/mg
Cc1onc(-c2ccccc2)c1C(=O)N[C@@H]1C(=O)N2[C@@H]1SC(C)(C)[C@@H]2C(=O)O,230 mU/mg,230 mU/mg,210 mU/mg,220 mU/mg,–,–,–,–,–,–,–,–,–,–
CC1(C)S[C@@H]2[C@H](NC(=O)[C@H](N)c3ccccc3)C(=O)N2[C@H]1C(=O)O [AMPICILLIN],–,–,–,–,> 512 µg/mL,> 512 µg/mL,4 µg/mL,> 512 µg/mL,> 512 µg/mL,> 512 µg/mL,> 512 µg/mL,> 512 µg/mL,–,MIC [9]: > 512 µg/mL; MIC [10]: > 512 µg/mL; MIC [11]: 4 µg/mL; MIC [13]: 128 µg/mL; MIC [15]: 512 µg/mL; MIC [17]: 128 µg/mL; MIC [19]: > 512 µg/mL; MIC [20]: 128 µg/mL
C[C@H]1[C@H](NC(=O)/C(=N\OC(C)(C)C(=O)O)c2csc(N)n2)C(=O)N1S(=O)(=O)O [AZTREONAM],–,–,–,–,64 µg/mL,32 µg/mL,0.12 µg/mL,0.06 µg/mL,128 µg/mL,0.06 µg/mL,128 µg/mL,0.12 µg/mL,64 µg/mL,–
CO/N=C(\C(=O)N[C@@H]1C(=O)N2C(C(=O)[O-])=C(C[N+]3(C)CCCC3)CS[C@H]12)c1csc(N)n1 [CEFEPIME],–,–,–,–,1 µg/mL,256 µg/mL,0.06 µg/mL,0.06 µg/mL,64 µg/mL,0.12 µg/mL,256 µg/mL,0.06 µg/mL,1 µg/mL,–
CC(C)(O/N=C(\C(=O)N[C@@H]1C(=O)N2C(C(=O)[O-])=C(C[n+]3ccccc3)CS[C@H]12)c1csc(N)n1)C(=O)O [CEFTAZIDIME],1 mU/mg,2 mU/mg,1.5 mU/mg,0.5 mU/mg,2 µg/mL,128 µg/mL,0.06 µg/mL,0.06 µg/mL,> 512 µg/mL,0.12 µg/mL,> 512 µg/mL,0.06 µg/mL,2 µg/mL,–
C[C@@H](O)[C@H]1C(=O)N2C(C(=O)O)=C(SCCNC=N)C[C@H]12 [IMIPENEM ANHYDROUS],5.2 mU/mg,4.5 mU/mg,3 mU/mg,4 mU/mg,0.25 µg/mL,32 µg/mL,0.06 µg/mL,2 µg/mL,32 µg/mL,1 µg/mL,16 µg/mL,2 µg/mL,2 µg/mL,–
C[C@@H](O)[C@H]1C(=O)N2C(C(=O)O)=C(S[C@@H]3CN[C@H](C(=O)N(C)C)C3)[C@H](C)[C@H]12 [MEROPENEM],1.7 mU/mg,1.5 mU/mg,1 mU/mg,1 mU/mg,0.25 µg/mL,> 64 µg/mL,0.06 µg/mL,0.12 µg/mL,16 µg/mL,0.5 µg/mL,16 µg/mL,0.12 µg/mL,2 µg/mL,–
CC1(C)S[C@@H]2[C@H](NC(=O)[C@H](C(=O)O)c3ccsc3)C(=O)N2[C@H]1C(=O)O [TICARCILLIN],–,–,–,–,4 µg/mL,> 512 µg/mL,4 µg/mL,> 512 µg/mL,> 512 µg/mL,> 512 µg/mL,64 µg/mL,> 512 µg/mL,> 512 µg/mL,–
